Each block holds one compound with its values, some of them ahead of it.
Experiments:
[1] = target: Protein-tyrosine kinase 6 (Homo sapiens, UniProt Q13882); assay: Inhibition of Brk (unknown origin) using [gamma-33P]-ATP after 60 mins by scintillation counting
[2] = target: Homeodomain-interacting protein kinase 1 (Homo sapiens, UniProt Q86Z02); assay: Inhibition of human HIPK1
[3] = target: Serine/threonine-protein kinase PAK 1 (Homo sapiens, UniProt Q13153); assay: Inhibition of human PAK1
[4] = target: Serine/threonine-protein kinase VRK1 (Homo sapiens, UniProt Q99986); assay: Inhibition of human VRK1
Chain of Serine/threonine-protein kinase VRK1 (Q99986 whole entry): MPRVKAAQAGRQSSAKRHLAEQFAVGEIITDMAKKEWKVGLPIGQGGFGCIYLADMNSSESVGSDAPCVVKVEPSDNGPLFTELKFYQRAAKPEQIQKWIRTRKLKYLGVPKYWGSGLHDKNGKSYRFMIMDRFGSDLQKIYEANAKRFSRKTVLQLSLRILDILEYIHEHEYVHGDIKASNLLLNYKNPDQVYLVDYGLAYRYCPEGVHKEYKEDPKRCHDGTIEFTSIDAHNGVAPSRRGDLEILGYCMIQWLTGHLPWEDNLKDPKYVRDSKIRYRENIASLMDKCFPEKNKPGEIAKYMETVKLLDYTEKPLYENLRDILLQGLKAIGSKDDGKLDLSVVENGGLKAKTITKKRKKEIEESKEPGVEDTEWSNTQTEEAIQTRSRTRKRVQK

[5] = target: Serine/threonine-protein kinase PAK 2 (Homo sapiens, UniProt Q13177); assay: Inhibition of human PAK2
In short: (§1)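 Radiometric kinase assay in FlashPlates. Test compound was added from a 10% DMSO solution and ATP from an aqueous solution. The reaction was stopped with 2% (v/v) phosphoric acid, and plates were aspirated and washed with water or 0.9% NaCl. ³³Pi incorporation was read on a microplate scintillation counter.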

[6] = target: Homeodomain-interacting protein kinase 3 (Homo sapiens, UniProt Q9H422); assay: Inhibition of human HIPK3
[7] = target: Serine/threonine-protein kinase PAK 3 (Homo sapiens, UniProt O75914); assay: Inhibition of human PAK3
MCF7 = assay: Antiproliferative activity against human MCF7 cells by sulfur rhodamine assay; assay type: functional
[8] = Inhibition of human MARK5
[9] = target: Serine/threonine-protein kinase 24 (Homo sapiens, UniProt Q9Y6E0); assay: Inhibition of human MST3; in short: as §1
[10] = target: Serine/threonine-protein kinase Nek1 (Homo sapiens, UniProt Q96PY6); assay: Inhibition of human NEK1
[11] = target: Serine/threonine-protein kinase 26 (Homo sapiens, UniProt Q9P289); assay: Inhibition of human MST4
[12] = target: RAC-alpha serine/threonine-protein kinase (Homo sapiens, UniProt P31749); assay: Inhibition of human AKT1
Chain of RAC-alpha serine/threonine-protein kinase (P31749 whole entry): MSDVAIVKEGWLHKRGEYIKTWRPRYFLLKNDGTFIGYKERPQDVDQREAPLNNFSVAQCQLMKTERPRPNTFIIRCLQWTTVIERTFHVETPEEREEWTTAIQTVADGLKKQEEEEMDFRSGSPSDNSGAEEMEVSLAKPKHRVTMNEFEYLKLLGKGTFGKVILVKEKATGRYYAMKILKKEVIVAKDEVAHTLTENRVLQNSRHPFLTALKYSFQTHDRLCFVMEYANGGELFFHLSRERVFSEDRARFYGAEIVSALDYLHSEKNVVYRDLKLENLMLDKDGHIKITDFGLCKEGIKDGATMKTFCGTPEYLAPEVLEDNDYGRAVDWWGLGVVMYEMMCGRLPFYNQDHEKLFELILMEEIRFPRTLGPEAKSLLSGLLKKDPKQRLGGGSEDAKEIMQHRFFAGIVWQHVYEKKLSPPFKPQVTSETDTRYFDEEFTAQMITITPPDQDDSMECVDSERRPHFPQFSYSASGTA

[13] = target: Tyrosine-protein kinase JAK3 (Homo sapiens, UniProt P52333); assay: Inhibition of human JAK3; in short: as §1
Chain of Tyrosine-protein kinase JAK3 (P52333 whole entry): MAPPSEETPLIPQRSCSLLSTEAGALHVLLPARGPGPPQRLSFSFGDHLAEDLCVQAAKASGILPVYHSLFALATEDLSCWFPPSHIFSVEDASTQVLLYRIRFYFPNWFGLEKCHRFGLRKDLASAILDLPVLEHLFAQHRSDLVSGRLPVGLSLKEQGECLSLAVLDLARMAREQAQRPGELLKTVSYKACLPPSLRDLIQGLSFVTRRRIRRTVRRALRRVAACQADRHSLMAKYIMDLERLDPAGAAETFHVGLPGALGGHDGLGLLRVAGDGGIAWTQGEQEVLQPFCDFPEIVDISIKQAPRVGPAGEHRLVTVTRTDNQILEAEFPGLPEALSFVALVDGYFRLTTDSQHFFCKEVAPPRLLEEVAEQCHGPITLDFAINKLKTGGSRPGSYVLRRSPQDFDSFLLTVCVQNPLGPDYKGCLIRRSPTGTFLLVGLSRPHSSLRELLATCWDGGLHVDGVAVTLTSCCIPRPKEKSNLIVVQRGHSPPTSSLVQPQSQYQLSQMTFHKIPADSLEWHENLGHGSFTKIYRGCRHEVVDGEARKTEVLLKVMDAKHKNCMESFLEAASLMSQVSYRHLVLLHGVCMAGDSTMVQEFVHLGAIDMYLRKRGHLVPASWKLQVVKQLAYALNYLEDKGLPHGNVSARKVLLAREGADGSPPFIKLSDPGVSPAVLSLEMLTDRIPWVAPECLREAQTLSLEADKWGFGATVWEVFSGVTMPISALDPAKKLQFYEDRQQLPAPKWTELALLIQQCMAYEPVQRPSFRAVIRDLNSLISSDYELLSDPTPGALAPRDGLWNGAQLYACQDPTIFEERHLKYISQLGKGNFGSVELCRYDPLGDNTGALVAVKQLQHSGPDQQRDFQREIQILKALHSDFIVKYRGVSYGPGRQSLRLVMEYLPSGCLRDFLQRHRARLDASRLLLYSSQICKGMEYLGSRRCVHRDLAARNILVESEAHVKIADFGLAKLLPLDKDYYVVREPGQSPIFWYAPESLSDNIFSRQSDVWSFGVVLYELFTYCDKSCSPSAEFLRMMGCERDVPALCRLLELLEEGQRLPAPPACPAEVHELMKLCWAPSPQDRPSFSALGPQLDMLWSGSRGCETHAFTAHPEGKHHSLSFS

[14] = target: RAC-gamma serine/threonine-protein kinase (Homo sapiens, UniProt Q9Y243); assay: Inhibition of human AKT3; in short: as §1
[15] = target: Serine/threonine-protein kinase MARK1 (Homo sapiens, UniProt Q9P0L2); assay: Inhibition of human MARK1
Chain of Serine/threonine-protein kinase MARK1 (Q9P0L2 whole entry): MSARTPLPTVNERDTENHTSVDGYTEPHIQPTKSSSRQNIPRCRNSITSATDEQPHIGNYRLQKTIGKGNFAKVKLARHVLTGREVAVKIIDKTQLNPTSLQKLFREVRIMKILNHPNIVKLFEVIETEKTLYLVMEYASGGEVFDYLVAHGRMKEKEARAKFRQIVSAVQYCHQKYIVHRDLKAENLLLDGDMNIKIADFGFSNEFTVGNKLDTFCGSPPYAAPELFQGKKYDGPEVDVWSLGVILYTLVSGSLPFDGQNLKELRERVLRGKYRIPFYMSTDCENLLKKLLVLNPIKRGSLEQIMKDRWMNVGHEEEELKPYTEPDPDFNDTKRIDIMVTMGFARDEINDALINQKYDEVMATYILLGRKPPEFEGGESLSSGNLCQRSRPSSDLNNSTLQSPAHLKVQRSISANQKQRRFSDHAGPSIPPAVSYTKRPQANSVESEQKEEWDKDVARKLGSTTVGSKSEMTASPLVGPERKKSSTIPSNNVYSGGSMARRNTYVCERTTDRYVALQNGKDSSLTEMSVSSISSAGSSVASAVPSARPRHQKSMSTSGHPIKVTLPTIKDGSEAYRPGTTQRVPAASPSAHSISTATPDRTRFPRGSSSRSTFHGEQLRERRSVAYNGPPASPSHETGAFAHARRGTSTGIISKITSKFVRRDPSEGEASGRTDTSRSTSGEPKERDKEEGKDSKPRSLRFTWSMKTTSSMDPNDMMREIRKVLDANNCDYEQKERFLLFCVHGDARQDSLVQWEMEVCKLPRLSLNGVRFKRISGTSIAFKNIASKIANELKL

[16] = target: MAP/microtubule affinity-regulating kinase 3 (Homo sapiens, UniProt P27448); assay: Inhibition of human MARK3; in short: as §1
Chain of MAP/microtubule affinity-regulating kinase 3 (P27448 whole entry): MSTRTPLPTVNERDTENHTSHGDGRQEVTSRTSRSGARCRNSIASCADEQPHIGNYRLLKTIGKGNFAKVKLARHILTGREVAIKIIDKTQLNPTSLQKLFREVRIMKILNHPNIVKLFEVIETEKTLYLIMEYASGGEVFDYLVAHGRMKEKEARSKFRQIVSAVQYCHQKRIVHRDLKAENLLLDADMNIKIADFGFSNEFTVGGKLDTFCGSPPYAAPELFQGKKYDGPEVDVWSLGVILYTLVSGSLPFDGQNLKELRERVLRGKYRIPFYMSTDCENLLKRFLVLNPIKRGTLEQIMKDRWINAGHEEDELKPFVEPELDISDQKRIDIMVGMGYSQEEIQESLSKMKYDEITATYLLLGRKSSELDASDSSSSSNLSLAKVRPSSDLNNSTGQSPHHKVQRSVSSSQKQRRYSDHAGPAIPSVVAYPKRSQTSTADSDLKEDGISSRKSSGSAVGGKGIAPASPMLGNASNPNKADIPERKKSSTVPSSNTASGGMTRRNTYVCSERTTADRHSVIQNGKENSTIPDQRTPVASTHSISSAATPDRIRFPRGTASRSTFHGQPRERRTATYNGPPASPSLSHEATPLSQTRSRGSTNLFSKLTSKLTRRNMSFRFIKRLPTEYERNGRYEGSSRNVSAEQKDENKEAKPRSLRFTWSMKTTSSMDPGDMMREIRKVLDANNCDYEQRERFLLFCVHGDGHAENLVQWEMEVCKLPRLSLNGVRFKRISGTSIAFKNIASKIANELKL

Myotonin-protein kinase = Myotonin-protein kinase (Homo sapiens, UniProt Q09013); assay: Inhibition of human DMPK
[17] = target: Mitogen-activated protein kinase 8 (Homo sapiens, UniProt P45983); assay: Inhibition of human JNK1
[18] = target: MAP kinase-activated protein kinase 5 (Homo sapiens, UniProt Q8IW41); assay: Inhibition of human MAPKAPK5
[19] = Antiproliferative activity against human Hs 578T cells by sulfur rhodamine assay; assay type: functional
[20] = target: Serine/threonine-protein kinase Nek2 (Homo sapiens, UniProt P51955); assay: Inhibition of human NEK2
[21] = target: Mitogen-activated protein kinase 10 (Homo sapiens, UniProt P53779); assay: Inhibition of human JNK3
[22] = target: RAC-beta serine/threonine-protein kinase (Homo sapiens, UniProt P31751); assay: Inhibition of human AKT2
[23] = target: MAP kinase-activated protein kinase 3 (Homo sapiens, UniProt Q16644); assay: Inhibition of human MAPKAPK3
Chain of MAP kinase-activated protein kinase 3 (Q16644 whole entry): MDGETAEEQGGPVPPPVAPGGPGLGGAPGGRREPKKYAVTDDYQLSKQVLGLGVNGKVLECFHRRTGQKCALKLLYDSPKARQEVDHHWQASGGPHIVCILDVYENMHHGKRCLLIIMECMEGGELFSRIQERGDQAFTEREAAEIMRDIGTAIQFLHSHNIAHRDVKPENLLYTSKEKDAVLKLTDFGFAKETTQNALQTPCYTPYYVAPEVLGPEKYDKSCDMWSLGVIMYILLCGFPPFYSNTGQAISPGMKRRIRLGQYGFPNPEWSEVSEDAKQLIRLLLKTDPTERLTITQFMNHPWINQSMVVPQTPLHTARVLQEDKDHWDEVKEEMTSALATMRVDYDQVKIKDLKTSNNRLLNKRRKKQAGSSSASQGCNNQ

[24] = target: Homeodomain-interacting protein kinase 2 (Homo sapiens, UniProt Q9H2X6); assay: Inhibition of human HIPK2
[25] = target: Serine/threonine-protein kinase pim-2 (Homo sapiens, UniProt Q9P1W9); assay: Inhibition of human PIM2
[26] = Antiproliferative activity against human BT549 cells by sulfur rhodamine assay; assay type: functional; conditions: BT-549
[27] = target: Calcium/calmodulin-dependent protein kinase type IV (Homo sapiens, UniProt Q16566); assay: Inhibition of human CAMK4
[28] = target: Mitogen-activated protein kinase 3 (Homo sapiens, UniProt P27361); assay: Inhibition of human ERK1; in short: as §1
[29] = target: Mitogen-activated protein kinase 1 (Homo sapiens, UniProt P28482); assay: Inhibition of human ERK2
[30] = target: Proto-oncogene tyrosine-protein kinase Src (Homo sapiens, UniProt P12931); assay: Inhibition of human Src
[31] = target: Glycogen synthase kinase-3 beta (Homo sapiens, UniProt P49841); assay: Inhibition of human GSK3beta

Chain of Protein-tyrosine kinase 6 (Q13882 whole entry): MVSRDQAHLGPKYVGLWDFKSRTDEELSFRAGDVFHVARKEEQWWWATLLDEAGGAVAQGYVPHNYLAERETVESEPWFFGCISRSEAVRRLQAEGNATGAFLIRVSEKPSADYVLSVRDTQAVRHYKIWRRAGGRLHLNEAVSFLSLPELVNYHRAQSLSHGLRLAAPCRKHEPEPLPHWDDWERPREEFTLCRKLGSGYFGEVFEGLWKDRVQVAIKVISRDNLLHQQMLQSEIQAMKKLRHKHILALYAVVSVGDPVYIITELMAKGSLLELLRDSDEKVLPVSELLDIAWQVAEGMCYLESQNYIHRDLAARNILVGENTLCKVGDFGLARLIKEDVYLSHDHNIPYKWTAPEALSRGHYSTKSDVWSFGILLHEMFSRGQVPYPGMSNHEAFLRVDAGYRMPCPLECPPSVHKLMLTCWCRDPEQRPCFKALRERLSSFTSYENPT
Chain of Serine/threonine-protein kinase PAK 1 (Q13153 whole entry): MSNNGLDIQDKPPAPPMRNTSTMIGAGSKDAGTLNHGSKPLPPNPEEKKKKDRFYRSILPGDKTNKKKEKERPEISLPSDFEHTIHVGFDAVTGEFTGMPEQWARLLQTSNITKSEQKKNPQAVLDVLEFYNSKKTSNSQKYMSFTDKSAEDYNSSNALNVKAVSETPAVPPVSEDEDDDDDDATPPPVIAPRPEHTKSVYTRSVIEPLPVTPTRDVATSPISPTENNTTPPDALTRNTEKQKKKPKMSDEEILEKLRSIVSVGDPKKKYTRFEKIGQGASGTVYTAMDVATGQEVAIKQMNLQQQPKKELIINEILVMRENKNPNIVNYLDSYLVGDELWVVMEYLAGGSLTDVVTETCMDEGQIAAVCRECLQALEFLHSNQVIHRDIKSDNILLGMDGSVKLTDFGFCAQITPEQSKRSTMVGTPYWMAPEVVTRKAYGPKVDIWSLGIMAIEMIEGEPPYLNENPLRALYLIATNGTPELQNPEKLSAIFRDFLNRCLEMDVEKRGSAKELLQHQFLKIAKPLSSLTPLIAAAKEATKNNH

IC50 [1]: Not Active
SMILES: Cc1ccccc1Nc1ccnc2[nH]c3ccccc3c12

IC50 [2]: > 10 µM
IC50 [3]: > 10 µM
IC50 [4]: > 10 µM
IC50 [5]: > 10 µM
IC50 [6]: > 10 µM
IC50 [7]: > 10 µM
GI50 (MCF7): 0.99 µM
IC50 [8]: > 10 µM
IC50 [9]: > 10 µM
IC50 [10]: > 10 µM
IC50 [11]: > 10 µM
IC50 [12]: > 10 µM
IC50 [13]: > 10 µM
IC50 [14]: > 10 µM
IC50 [15]: > 10 µM
IC50 [16]: > 10 µM
IC50 (Myotonin-protein kinase): > 10 µM
IC50 [17]: > 10 µM
IC50 [18]: > 10 µM
IC50 ([1]; read-out: IC50): 0.00315 µM
IC50 [20]: > 10 µM
IC50 [21]: > 10 µM
IC50 [22]: > 10 µM
IC50 [23]: > 10 µM
IC50 [24]: > 10 µM
IC50 [25]: > 10 µM
IC50 [27]: > 10 µM
IC50 [28]: > 10 µM
IC50 [29]: > 10 µM
IC50 [30]: 3.04 µM
IC50 [31]: > 10 µM
SMILES: Oc1cccc(Nc2ccnc3[nH]c4ccccc4c23)c1
GI50 [19]: 1.02 µM
GI50 [26]: 1.58 µM

IC50 ([1]; read-out: IC50): 0.00475 µM
SMILES: Clc1cccc(Nc2ccnc3[nH]c4ccccc4c23)c1

IC50 [1]: Not Active
SMILES: Clc1ccc(Nc2ccnc3[nH]c4ccccc4c23)cc1

IC50 ([1]; read-out: IC50): 0.0594 µM
SMILES: FC(F)(F)c1cccc(Nc2ccnc3[nH]c4ccccc4c23)c1

IC50 [1]: Not Active
SMILES: CSc1cccc(Nc2ccnc3[nH]c4ccccc4c23)c1

IC50 [1]: Not Active
SMILES: COc1cccc(Nc2ccnc3[nH]c4ccccc4c23)c1

IC50 ([1]; read-out: IC50): 0.155 µM
SMILES: CCOc1cccc(Nc2ccnc3[nH]c4ccccc4c23)c1

IC50 ([1]; read-out: IC50): 0.00565 µM
SMILES: O=[N+]([O-])c1cccc(Nc2ccnc3[nH]c4ccccc4c23)c1

IC50 ([1]; read-out: IC50): 0.19 µM
SMILES: COc1ccc(Nc2ccnc3[nH]c4ccccc4c23)cc1

IC50 ([1]; read-out: IC50): 0.0756 µM
SMILES: Cc1ccc(Nc2ccnc3[nH]c4ccccc4c23)cc1Cl

GI50 (MCF7): 8.12 µM
IC50 ([1]; read-out: IC50): 0.0695 µM
SMILES: Fc1ccc(Nc2ccnc3[nH]c4ccccc4c23)cc1Cl
GI50 [19]: 10.2 µM
GI50 [26]: > 100 µM

IC50 ([1]; read-out: IC50): 0.0534 µM
SMILES: Clc1cc(Cl)cc(Nc2ccnc3[nH]c4ccccc4c23)c1

IC50 ([1]; read-out: IC50): 0.00441 µM
SMILES: COc1cc(Nc2ccnc3[nH]c4ccccc4c23)ccc1Br

IC50 ([1]; read-out: IC50): 0.154 µM
SMILES: CCOc1cc(Nc2ccnc3[nH]c4ccccc4c23)ccc1Br

From ChEMBL document CHEMBL3232836, “Discovery of 4-anilino α-carbolines as novel Brk inhibitors” (Bioorg Med Chem Lett, 2014)
